Source: ChEMBL document CHEMBL1800034, “A synthetic 7,8-dihydroxyflavone derivative promotes neurogenesis and exhibits potent antidepressant effect” (J Med Chem, 2010)
Calls of active or inactive are those of the source. The calls are words filed in the database; no cut-off is given here.

Experiments:
Mus musculus [1] = experiment: Agonist activity at TrkB in C57BL/6J mouse brain assessed as TrkB 706 phosphorylation at 1 mg/kg, po at 1 hr by immunoblotting; type: functional, organism-based; parameters: dose 1 mg/kg
In short: (§1)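 C57BL/6J mice got a single oral dose of 1 mg/kg. Brains were collected at several time points, about 1 to 16 h after dosing. Lysates were immunoblotted for TrkB phosphorylation and for downstream Akt and MAPK phosphorylation.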

[2] = biological target: BDNF/NT-3 growth factors receptor (Rattus norvegicus) (UniProt Q63604); experiment: Agonist activity at TrkB in E16 rat embryonic cortical neurons assessed as inhibition of glutamate-induced caspase 3 activation at 10 nM after 30 mins followed by 16 hrs of 50 uM glutamate-challenge by ELISA; type: functional
In short: (§2)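 Cortical neurons from E16 rat embryos were pretreated with the indicated compound concentrations for 30 min. They were then challenged with 50 µM glutamate for 16 h. Active caspase-3 in the lysates was measured by ELISA.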

Mus musculus [3] = experiment: Antidepressant activity in C57BL/6J mouse assessed as decrease in immobility at 5 mg/kg, po administered for 21 days measured last 4 mins of total 6 mins observation time by forced swim test; type: functional, organism-based; parameters: dose 5 mg/kg
In short: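 Male C57BL/6J mice, 2–3 months old, were gavaged with saline or compound at 5 mg/kg for 21 days. Mice were acclimated to the test room for 2 days. There was no pre-swim. Each mouse swam for 6 min in a 16 cm cylinder of water 14 cm deep at 24 °C. Immobility was scored blind over the last 4 min; mean ± SEM, ANOVA.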

Mus musculus [4] = experiment: Toxicity in C57BL/6J mouse assessed as affect on complete blood count analysis at 5 mg/kg, po for 3 weeks; type: organism-based; parameters: dose 5 mg/kg, route oral; conditions: in vivo, 504 h
In short: (§3)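 Mice were dosed orally at 5 mg/kg for 3 weeks, with saline-treated controls. Major organs were examined for pathological changes, and a complete blood count was done.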

Mus musculus [5] = experiment: Toxicity in C57BL/6J mouse assessed as pathological changes in hippocampus at 5 mg/kg, po for 3 weeks; type: organism-based; parameters: dose 5 mg/kg, route oral; conditions: in vivo, 504 h; in short: as §3
Mus musculus [6] = experiment: Agonist activity at TrkB in C57BL/6J mouse brain lysate assessed as TrkB phosphorylation at Y817 at 5 mg/kg, po administered for 21 days by immunoblotting; type: functional, organism-based; parameters: dose 5 mg/kg
In short: (§4)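 Adult male C57BL/6J mice, 8 per group, dosed orally by gavage once daily for 21 days; saline was the vehicle. Brain lysates were immunoblotted with anti-p-TrkA 794 and anti-p-TrkB 817.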

[7] = biological target: BDNF/NT-3 growth factors receptor (Rattus norvegicus) (UniProt Q63604); experiment: Agonist activity at TrkB in E16 rat embryonic cortical neurons assessed as inhibition of glutamate-induced caspase 3 activation at 50 to 500 nM after 30 mins followed by 16 hrs of 50 uM glutamate-challenge by ELISA; type: functional; in short: as §2
Mus musculus [8] = experiment: Agonist activity at TrkB in C57BL/6J mouse brain assessed as TrkB 706 phosphorylation at 1 mg/kg, po at 1 to 2 hrs by immunoblotting; type: functional, organism-based; parameters: dose 1 mg/kg; in short: as §1
[9] = biological target: BDNF/NT-3 growth factors receptor (Rattus norvegicus) (UniProt Q63604); experiment: Agonist activity at TrkB in E17 rat primary cortical neurons assessed as TrkB phosphorylation at 817 at 500 nM after 15 mins by immunoblotting; type: functional, cell-based; conditions: Cerebral cortex neuron
In short: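 Rat cortical neurons from E17 embryos, 13 DIV, were treated with 500 nM compound for 15 min. Lysates were run on 10% SDS-PAGE and immunoblotted with p-TrkB Y817 antibody at 1:20,000–40,000.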

[10] = biological target: BDNF/NT-3 growth factors receptor (Rattus norvegicus) (UniProt Q63604); experiment: Agonist activity at TrkB in E17 rat primary rat cortical neurons assessed as AKT phosphorylation at Ser 473 at 10 nM after 15 mins by titration assay; type: functional
In short: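 Primary cortical neurons were incubated with graded concentrations, starting at 10 nM, for 15 min. Phospho-Akt Ser473 was measured by sandwich ELISA on 20 µg of lysate. Data come from 2 replicated experiment sets, given as mean ± SEM. Comparisons used one-way ANOVA against control and Student's t-test between compounds.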

HEK293 [11] = experiment: Cytotoxicity against human HEK293 cells assessed as cell death at 50 to 50000 nM after 24 hrs by LDH assay; type: cell-based; conditions: hek293, 24 h, 50 µM
Mus musculus [12] = experiment: Toxicity in C57BL/6J mouse assessed as pathological changes in kidney at 5 mg/kg, po for 3 weeks; type: organism-based; parameters: dose 5 mg/kg, route oral; conditions: in vivo, 504 h; in short: as §3
Mus musculus [13] = experiment: Toxicity in C57BL/6J mouse assessed as pathological changes in brain cortex at 5 mg/kg, po for 3 weeks; type: organism-based; parameters: dose 5 mg/kg, route oral; conditions: in vivo, 504 h; in short: as §3
HEK293 [14] = experiment: Cytotoxicity against human HEK293 cells assessed as inhibition of cell proliferation at up to 50 uM by MTT assay; type: cell-based
Mus musculus [15] = experiment: Toxicity in C57BL/6J mouse assessed as pathological changes in testis at 5 mg/kg, po for 3 weeks; type: organism-based; parameters: dose 5 mg/kg, route oral; conditions: in vivo, 504 h; in short: as §3
Mus musculus [16] = experiment: Neuroprotective activity in C57BL/6J mouse assessed as inhibition of kainic acid-induced caspase 3 activation in hippocampus region at 5 mg/kg, po administered 2 to 8 hrs prior to kainic acid challenge measured after 4 hrs by immunoblotting; type: functional, organism-based; parameters: dose 5 mg/kg
Mus musculus [17] = experiment: Toxicity in C57BL/6J mouse assessed as pathological changes in heart at 5 mg/kg, po for 3 weeks; type: organism-based; parameters: dose 5 mg/kg, route oral; conditions: in vivo, 504 h; in short: as §3
Mus musculus [18] = experiment: Agonist activity at TrkA in C57BL/6J mouse brain lysate assessed as TrkA phosphorylation at Y794 at 5 mg/kg, po administered for 21 days by immunoblotting; type: functional, organism-based; parameters: dose 5 mg/kg; in short: as §4
Mus musculus [19] = experiment: Antidepressant activity in TrkB F616A knock in mouse assessed as reduction of immobility time at 5 mg/kg, po administered for 21 days by forced swim test assay in presence of TrkB F616A inhibitor 1NMPP1; type: functional, organism-based; parameters: dose 5 mg/kg
Mus musculus [20] = experiment: Toxicity in C57BL/6J mouse assessed as pathological changes in lungs at 5 mg/kg, po for 3 weeks; type: organism-based; parameters: dose 5 mg/kg, route oral; conditions: in vivo, 504 h; in short: as §3
Mus musculus [21] = experiment: Induction of neurogenesis in C57BL/6J mouse hippocampus dentate gyrus assessed as progenitor cell proliferation at 5 mg/kg, po administered for 21 days by DAPI and BrdU staining based fluorescence microscopy; type: functional, organism-based; parameters: dose 5 mg/kg
In short: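 Adult male C57BL/6J mice were gavaged at 5 mg/kg for 21 days and then given BrdU at 50 mg/kg i.p. Mice were perfused with 4% paraformaldehyde 2 h later. Paraffin sections had citrate antigen retrieval and 2 N HCl treatment, then were stained with anti-BrdU-FITC at 4 °C for 16 h and with DAPI. BrdU-positive cells in the dentate gyrus were counted by fluorescence microscopy.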

Mus musculus [22] = experiment: Toxicity in C57BL/6J mouse assessed as pathological changes in liver at 5 mg/kg, po for 3 weeks; type: organism-based; parameters: dose 5 mg/kg, route oral; conditions: in vivo, 504 h; in short: as §3
Mus musculus [23] = experiment: Neuroprotective activity in C57BL/6J mouse assessed as inhibition of kainic acid-induced caspase 3 activation in hippocampus region at 5 mg/kg, po administered 2 to 8 hrs prior to kainic acid challenge measured after 8 hrs by immunoblotting; type: functional, organism-based; parameters: dose 5 mg/kg
Mus musculus [24] = experiment: Toxicity in C57BL/6J mouse assessed as pathological changes in intestine at 5 mg/kg, po for 3 weeks; type: organism-based; parameters: dose 5 mg/kg, route oral; conditions: in vivo, 504 h; in short: as §3
Mus musculus [25] = experiment: Toxicity in C57BL/6J mouse assessed as pathological changes in muscle at 5 mg/kg, po for 3 weeks; type: organism-based, Muscle tissue; parameters: dose 5 mg/kg, route oral; conditions: in vivo, 504 h; in short: as §3
Mus musculus [26] = experiment: Neuroprotective activity in TrkB F616A knock in mouse assessed as inhibition of kainic acid-induced caspase 3 activation in brain homogenates at 5 mg/kg, po administered 4 hrs prior to kainic acid challenge measured after 4 days by immunoblotting in presence of TrkB F616A inhibitor 1NMPP1; type: functional, organism-based; parameters: dose 5 mg/kg
In short: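 TrkB F616A knock-in mice, 2–3 months old, were given 1NMPP1 at 25 µM in drinking water one day beforehand. They were then gavaged with compound at 5 mg/kg, followed 4 h later by kainic acid at 20 mg/kg. Brains were taken 4 days later, homogenized and ultracentrifuged. 40 µg of supernatant was immunoblotted.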

Mus musculus [27] = experiment: Toxicity in C57BL/6J mouse assessed as pathological changes in spleen at 5 mg/kg, po for 3 weeks; type: organism-based; parameters: dose 5 mg/kg, route oral; conditions: in vivo, 504 h; in short: as §3
[28] = Cytotoxicity at E17 rat primary cortical neurons assessed as cell death at 5 uM by LDH assay; type: cell-based; conditions: cerebral cortex neuron
Mus musculus [29] = experiment: Neuroprotective activity in po dosed C57BL/6J mouse assessed as TrkB phosphorylation in brain by titration assay; type: functional, organism-based

Sequence of BDNF/NT-3 growth factors receptor (Rattus norvegicus) (Q63604 whole entry): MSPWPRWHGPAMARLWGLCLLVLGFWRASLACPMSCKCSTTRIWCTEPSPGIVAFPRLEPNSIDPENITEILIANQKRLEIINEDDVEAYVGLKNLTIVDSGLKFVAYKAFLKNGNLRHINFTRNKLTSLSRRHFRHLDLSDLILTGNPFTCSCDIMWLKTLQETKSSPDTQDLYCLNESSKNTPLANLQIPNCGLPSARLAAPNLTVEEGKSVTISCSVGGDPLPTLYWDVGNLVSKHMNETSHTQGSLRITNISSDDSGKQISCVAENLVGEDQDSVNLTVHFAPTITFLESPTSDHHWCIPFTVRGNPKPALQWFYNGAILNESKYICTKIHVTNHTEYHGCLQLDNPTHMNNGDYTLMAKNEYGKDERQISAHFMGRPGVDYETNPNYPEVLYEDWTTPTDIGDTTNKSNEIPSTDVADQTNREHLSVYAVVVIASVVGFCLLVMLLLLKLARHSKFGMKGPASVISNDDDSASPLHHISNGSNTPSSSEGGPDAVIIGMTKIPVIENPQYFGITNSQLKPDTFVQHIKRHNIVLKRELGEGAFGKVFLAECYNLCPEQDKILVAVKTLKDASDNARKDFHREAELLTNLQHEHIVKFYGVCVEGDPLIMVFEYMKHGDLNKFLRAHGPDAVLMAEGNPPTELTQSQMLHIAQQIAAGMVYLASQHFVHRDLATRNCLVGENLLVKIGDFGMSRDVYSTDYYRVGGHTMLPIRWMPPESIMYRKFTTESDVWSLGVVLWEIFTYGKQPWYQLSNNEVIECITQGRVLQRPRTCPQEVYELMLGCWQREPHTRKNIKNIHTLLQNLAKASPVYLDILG

inhibition [2]: Active | Activity [7]: Active | Activity [9]: Active | Activity [10]: Active
SMILES: O=c1cc(-c2ccccc2)oc2c(O)c(O)ccc12 [7,8-DIHYDROXYFLAVONE]
Activity (Mus musculus [1]): Active | Activity (Mus musculus [3]): Active | Activity (Mus musculus [4]): Non-toxic | Activity (Mus musculus [5]): Non-toxic | Activity (Mus musculus [6]): Active | Activity (Mus musculus [8]): Active | Activity (HEK293 [11]): Non-toxic | Activity (Mus musculus [12]): Non-toxic | Activity (Mus musculus [13]): Non-toxic | Activity (HEK293 [14]): Non-toxic | Activity (Mus musculus [15]): Non-toxic | inhibition (Mus musculus [16]): Active | Activity (Mus musculus [17]): Non-toxic | Activity (Mus musculus [18]): inactive | Activity (Mus musculus [19]): inactive | Activity (Mus musculus [20]): Non-toxic | Activity (Mus musculus [21]): Active | Activity (Mus musculus [22]): Non-toxic | inhibition (Mus musculus [23]): Active | Activity (Mus musculus [24]): Non-toxic | Activity (Mus musculus [25]): Non-toxic | inhibition (Mus musculus [26]): inactive | Activity (Mus musculus [27]): Non-toxic | Activity [28]: Non-toxic | Activity (Mus musculus [29]): Dose-dependent effect
